System: MS2 coat protein
Assay: apparent Kd, MS2 coat protein; higher = weaker binding; RNA-MaP array; FMN 200 µM where present
Outline: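 Stalled E. coli RNA polymerase transcribed the designs on Illumina sequencing-chip clusters. SNAP-549-labelled MS2 coat protein was titrated from 0.7 or 1.5 nM, doubling to 3 µM, without and then with constant ligand, in 100 mM Tris-HCl pH 7.5, 80 mM KCl, 4 mM MgCl2, BSA, DTT, yeast tRNA and Tween-20. Per-cluster binding curves were fitted to green signal normalised to red-channel RNA signal and control-cluster median Fmax. The apparent Kd is the median of the filtered fits.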

[1] = designed as: ON switch for flavin mononucleotide, no ligand
[2] = ligand present: flavin mononucleotide, designed as: ON switch for flavin mononucleotide
[3] = designed as: OFF switch for flavin mononucleotide, no ligand
[4] = ligand present: flavin mononucleotide, designed as: OFF switch for flavin mononucleotide

Sequence: ACAUGAGGAUCUCCCAUGUAAAAUUAGGAUAUAUGACUGCACAUGAGGAUCACCCAUGUUCUACCGUAGAAGGGAUAAAUAAUU
- apparent Kd [1]: 0.516 µM
- apparent Kd [2]: 0.427 µM

Sequence: AAACAGCUAGGAUAUACCCUCCGUGAGACUCCCAAAUCGAAACAUGAGGAUCACCCAUGUAGAAGGAGCUGACG
- apparent Kd [3]: 0.0134 µM
- apparent Kd [4]: 0.0123 µM

Sequence: UCUCGUGUUCAGAAGGGCAAUCAACGAACAUGAGGAUCACCCAUGUUCUGCAGGAUAUGAACGGGUGGGAGCCCUGCGAAGGGA
- apparent Kd [1]: 0.167 µM
- apparent Kd [2]: 0.0255 µM

Sequence: AGUAUGCGGCAGGAUAUCCAUCCGCGGUGUGGUGGAGAAGGGCUGACAUGAGGAUCACCCAUGUGCGUCCUGUA
- apparent Kd [3]: 0.0236 µM
- apparent Kd [4]: 0.0379 µM

Sequence: CUUAGGUGUACAUGAGGAUCACCCAUGUCCCUGGUCAUUAGACAGGAUAUAUGGGCGGUCGCUGCAUAGAAGGGUUAAAUGGGA
- apparent Kd [1]: 0.764 µM
- apparent Kd [2]: 0.591 µM

Sequence: GCCAAUGUGGAGGAUAUCGACUUCGAAAGAAGUCGAGAAGGCCACACAUGAGGAUCACCCAUGUGAUGCCUGGC
- apparent Kd [3]: 0.199 µM
- apparent Kd [4]: 0.231 µM

Sequence: ACAUAGUGAGGAUAUGCUGCUCGUCACUUGCGUGAUGAGUAGCAGAAGGCACAUGAGGAUCACCCAUGUAAAGA
- apparent Kd [3]: 0.0423 µM
- apparent Kd [4]: 0.0637 µM

Sequence: GGUACUCAAAGAGUACCAAUACGAACAUGAGGAUCACCCAUGUAGGAUAUGCUACUCAAAGAGUAGCAGAAGGACAUGUGCCUA
- apparent Kd [3]: 0.0191 µM
- apparent Kd [4]: 0.106 µM

Sequence: ACAGAUGCUGACAUGAGGAUCACCCAUGUUAGAUUGUUAUGUCAGGAUAUUAUCUGGCAACCAGAUGAGAAGGGACCAUCUGUU
- apparent Kd [1]: 0.0156 µM
- apparent Kd [2]: 0.00731 µM

Sequence: UUUAUAAAGAUAGGAUAUAGUAUAAUAAUUUAAUUAGAAGGAUCACACAUGAGGAUCACCCAUGUAUGAGGAUCACCCAUGUAU
- apparent Kd [3]: 0.0204 µM
- apparent Kd [4]: 0.0211 µM

Sequence: ACUCAGUCAGGAUAUCGUUAAUUUAAUUGUUUGUAUUAGUUCGAGAAGGGACAUGAGGAUCACCCAUGUACUCA
- apparent Kd [3]: 0.0317 µM
- apparent Kd [4]: 0.0874 µM

Sequence: UCGCUGCGAGGAUAUACAUGAGGAUCACCCAUGUACGGGUCCGGGUCUUCGUCCAUUAGUAGAAGGCGCAGUGA
- apparent Kd [3]: 0.0527 µM
- apparent Kd [4]: 0.325 µM

Sequence: UAGUAGGUAGGAUAUACAUGGAUAUACAUUCAUGUGGACCUACAUGAGGAUCACCCAUGUAGAAGGACCUACUA
- apparent Kd [3]: 0.0381 µM
- apparent Kd [4]: 0.0889 µM

Sequence: AUACAUGUCCGAGGAUAUCUGGAAACAUUUUCAAGAGAAGGCGGACAUGAGGAUCACCCAUGUCUCUCCUCAUCAAAUCCAAGU
- apparent Kd [3]: 0.00784 µM
- apparent Kd [4]: 0.0466 µM

Sequence: GUAGCAAUCGGAGGAUAUUCAUUAAACAUGAGGAUCACCCAUGUUAAUUUGGGAGAAGGCCGAUUGCUACAAGAGCGAAAGCUC
- apparent Kd [1]: 0.00723 µM
- apparent Kd [2]: 0.00466 µM

Sequence: UGAGCAUGAGGAUAUACAUGACGUGCCGUAGCACGAGGUCUACAUGAGGAUCACCCAUGUAGAAGGCAUGUUCU
- apparent Kd [3]: 0.023 µM
- apparent Kd [4]: 0.0874 µM

Sequence: UGGAAGGUAUGAGGAUAUGCAUGCGAAACGCAUGCAGAAGGCAUGUCAAUAGACAUGAGGAUCACCCAUGUAUUAUCCUUCCAA
- apparent Kd [1]: 0.455 µM
- apparent Kd [2]: 0.0417 µM

Sequence: AGAUCCUGAGUCAGGAUAUAGAGGCGGUAGCCUGGCUAGAAGGGACAUGAGGAUCACCCAUGUGGGUUCGAGCC
- apparent Kd [3]: 0.0177 µM
- apparent Kd [4]: 0.0313 µM

Sequence: AACAGUACAGGAUAUACAUGAGGAUCACCCAUGUGACAAUUAAGUGGCGUACCACAAAGUAGAAGGGUACUGGA
- apparent Kd [3]: 0.0283 µM
- apparent Kd [4]: 0.15 µM

Sequence: AAUAACAGAGGAUAUACUGUUUUAUGUGUUUAUUAUUUUGAACAUGAGGAUCACCCAUGUAGAAGGCUGAAUGA
- apparent Kd [3]: 0.0327 µM
- apparent Kd [4]: 0.0315 µM

Sequence: UAGAACCUAGGAUAUACUUGGACCACUAAUGCACAGAUAUAACAUGAGGAUCACCCAUGUAGAAGGAGGAGUAA
- apparent Kd [3]: 0.0404 µM
- apparent Kd [4]: 0.0324 µM

Sequence: CGCUGCCACGCAGGAUAUGCAUUGGAUUCCAAUGCAGAAGGGCGAUUACAUGAGGAUCACCCAUGUGUCGGCAGUGAAGAAGAG
- apparent Kd [1]: 0.59 µM
- apparent Kd [2]: 0.0448 µM

Sequence: CCUCCGUAUUAGGAUAUCGUCCAGGAAACUGGACGAGAAGGAAUGACAUGAGGAUCACCCAUGUUAACGUGAUG
- apparent Kd [3]: 0.0215 µM
- apparent Kd [4]: 0.05 µM

From the EternaBench riboswitch data
